Reference: ChEMBL document CHEMBL4613272, “Anti-HIV-Active Nucleoside Triphosphate Prodrugs” (J Med Chem, 2020)
pEC50: −log10 of the molar value.

Tests used:
[1] = Half life in pH 7.3 phosphate buffered saline by HPLC analysis; type: physicochemical
How it was run: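 Prodrug from 50 mM DMSO-d6 stock diluted to 1.9 mM with water/DMSO-d6. Reaction started by adding phosphate buffer (50 mM stock, pH 7.3). Products followed by analytical RP18 HPLC with TBAA or TEAA buffer/acetonitrile gradient.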

[2] = test system: Human immunodeficiency virus 2; assay: Antiviral activity against HIV2 ROD infected in human CEM/0 cells assessed as inhibition of virus-induced giant cell formation measured after 4 to 5 days by microscopic analysis; settings: Human immunodeficiency virus 2, ISOLATE ROD, CCRF-CEM
[3] = Cytotoxicity against human CEM cells assessed as reduction in cell proliferation; type: cell-based; settings: CEM cells (CCRF-CEM)
How it was run: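 CC50 is the compound concentration inhibiting CEM CD4+ T-cell proliferation by 50%. Mean ± SD of n=2-3 independent experiments.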

[4] = Selectivity index, ratio of CC50 for human CEM cells to EC50 for HIV1 HE infected in human CEM/0 cells; settings: CEM cells (CC50) and HIV1 HE infected CEM/0 cells (EC50)
[5] = test system: Human immunodeficiency virus 1; assay: Antiviral activity against HIV1 HE infected in human CEM/0 cells assessed as inhibition of virus-induced giant cell formation measured after 4 to 5 days by microscopic analysis; settings: Human immunodeficiency virus 1, HE, CCRF-CEM
[6] = test system: Human immunodeficiency virus 2; assay: Antiviral activity against HIV2 ROD infected in thymidine kinase-deficient human CEM cells assessed as inhibition of virus-induced giant cell formation measured after 4 to 5 days by microscopic analysis; settings: Human immunodeficiency virus 2, ISOLATE ROD, CCRF-CEM
[7] = Prodrug conversion in pH 7.3 phosphate buffered saline assessed as pig liver esterase-mediated d4TTP formation by HPLC analysis; type: ADME, Sus scrofa; settings: in vitro
How it was run: (§1)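 Prodrug diluted from 50 mM DMSO stock through a 6.0 mM intermediate into DMSO/50 mM PBS pH 7.3. Started with pig liver esterase (3 mg/mL solution in PBS) and shaken at 37 °C, 800 rpm. Aliquots quenched in MeOH at intervals, filtered, stored in liquid nitrogen and analysed by RP18 HPLC.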

[8] = Half life in pH 7.3 phosphate buffered saline in presence of pig liver esterase by HPLC analysis; type: ADME, Sus scrofa; how it was run: as §1
[9] = Half life in human CEM/0 cell extracts by HPLC analysis; type: ADME, CCRF-CEM
How it was run: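 Cell extract prepared from CEM cells grown in RPMI-1640-based medium to ~3·10^6 cells/mL. Cells washed twice in cold PBS, resuspended at 10^8 cells/mL, sonicated, cleared at 10,000 rpm and stored at -80 °C. Prodrug at 6.0 mM hydrolysis solution in DMSO-d6 mixed with water and extract at 37 °C over time. Samples iced, sonicated and centrifuged; supernatant analysed by RP18 HPLC. t1/2 calculated as for chemical hydrolysis.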

SMILES	half-life [1]	pEC50 [2]	CC50 [3]	selectivity ratio [4]	pEC50 [5]	pEC50 [6]	Drug metabolism [7]	half-life [8]	half-life [9]
CCCCCCCCCCCCCCCCOC(=O)Oc1ccc(COP(=O)(OCc2ccc(OC(=O)CC(C)C)cc2)OP(=O)(O)OP(=O)(O)OC[C@@H]2C=C[C@H](n3cc(C)c(=O)[nH]c3=O)O2)cc1.N.N (stereo partly specified)	77 h	–	–	–	–	–	–	–	–
CCCCCCCCCCCCCCCOC(=O)Oc1ccc(COP(=O)(OCc2ccc(OC(=O)CCCC)cc2)OP(=O)(O)OP(=O)(O)OC[C@@H]2C=C[C@H](n3cc(C)c(=O)[nH]c3=O)O2)cc1.N.N (stereo partly specified)	74 h	–	–	–	–	–	–	–	–
CCCCCCCCCCCCCCCCOC(=O)Oc1ccc(COP(=O)(OCc2ccc(OC(=O)CCCCCCCCC)cc2)OP(=O)(O)OP(=O)(O)OC[C@@H]2C=C[C@H](n3cc(C)c(=O)[nH]c3=O)O2)cc1.N.N (stereo partly specified)	85 h	7.11	16 µM	100	6.80	6.62	–	–	–
CCCCCCCCCCCCCCCCOC(=O)Oc1ccc(COP(=O)(OCc2ccc(OC(=O)CCCCCC)cc2)OP(=O)(O)OP(=O)(O)OC[C@@H]2C=C[C@H](n3cc(C)c(=O)[nH]c3=O)O2)cc1.N.N (stereo partly specified)	89 h	–	–	–	–	–	–	–	–
CCCCCCOC(=O)Oc1ccc(COP(=O)(O)OP(=O)(O)OP(=O)(O)OC[C@@H]2C=C[C@H](n3cc(C)c(=O)[nH]c3=O)O2)cc1.N.N.N	544 h	–	–	–	–	–	–	–	–
Cc1cn([C@H]2C=C[C@@H](COP(=O)(O)OP(=O)(O)OP(=O)(O)O)O2)c(=O)[nH]c1=O [STAVUDINE TRIPHOSPHATE]	> 500 h	–	–	–	–	–	–	–	–
CCCCCCCCCCCCCCCCOC(=O)Oc1ccc(COP(=O)(OCCC#N)OP(=O)(O)OP(=O)(O)OC[C@@H]2C=C[C@H](n3cc(C)c(=O)[nH]c3=O)O2)cc1.N.N (stereo partly specified)	56 h	6.52	53 µM	100	6.28	5.49	–	–	–
CCCCCCCCCCCCOC(=O)Oc1ccc(COP(=O)(OCc2ccc(OC(=O)CCC)cc2)OP(=O)(O)OP(=O)(O)OC[C@@H]2C=C[C@H](n3cc(C)c(=O)[nH]c3=O)O2)cc1.N.N (stereo partly specified)	75 h	–	–	–	–	–	–	–	–
CCCCCCCCCCCCCCCCOC(=O)Oc1ccc(COP(=O)(OCc2ccc(OC(=O)CCCCCCCC)cc2)OP(=O)(O)OP(=O)(O)OC[C@@H]2C=C[C@H](n3cc(C)c(=O)[nH]c3=O)O2)cc1.N.N (stereo partly specified)	90 h	–	–	–	–	–	Metabolite_Detected	13.8 h	6.4 h
CCCCCCCCCCCOC(=O)Oc1ccc(COP(=O)(OCc2ccc(OC(=O)CC)cc2)OP(=O)(O)OP(=O)(O)OC[C@@H]2C=C[C@H](n3cc(C)c(=O)[nH]c3=O)O2)cc1.N.N (stereo partly specified)	52 h	–	–	–	–	–	–	–	–
CCCCCCCCCCCCCCCCCCOC(=O)Oc1ccc(COP(=O)(OCc2ccc(OC(=O)OCCCC)cc2)OP(=O)(O)OP(=O)(O)OC[C@@H]2C=C[C@H](n3cc(C)c(=O)[nH]c3=O)O2)cc1.N.N (stereo partly specified)	111 h	–	–	–	–	–	–	–	–
CCCCCCCCCCCCOC(=O)Oc1ccc(COP(=O)(OCc2ccc(OC(=O)OCCCC)cc2)OP(=O)(O)OP(=O)(O)OC[C@@H]2C=C[C@H](n3cc(C)c(=O)[nH]c3=O)O2)cc1.N.N (stereo partly specified)	107 h	6.77	54 µM	74	6.14	5.95	Metabolite_Detected	0.28 h	–
CCCCCCCCCOC(=O)Oc1ccc(COP(=O)(OCc2ccc(OC(=O)OCCCCCCCCC)cc2)OP(=O)(O)OP(=O)(O)OC[C@@H]2C=C[C@H](n3cc(C)c(=O)[nH]c3=O)O2)cc1.N.N	101 h	7.05	34 µM	100	6.47	6.64	–	–	–
CCCCCCCCCCCCCCOC(=O)Oc1ccc(COP(=O)(OCc2ccc(OC(=O)CC)cc2)OP(=O)(O)OP(=O)(O)OC[C@@H]2C=C[C@H](n3cc(C)c(=O)[nH]c3=O)O2)cc1.N.N (stereo partly specified)	74 h	–	–	–	–	–	–	–	–
CCCCCCCCCCCCOC(=O)Oc1ccc(COP(=O)(OCc2ccc(OC(=O)C(C)C)cc2)OP(=O)(O)OP(=O)(O)OC[C@@H]2C=C[C@H](n3cc(C)c(=O)[nH]c3=O)O2)cc1.N.N (stereo partly specified)	70 h	–	–	–	–	–	–	–	–
CCCCCCCCCCCCOC(=O)Oc1ccc(COP(=O)(OCCC#N)OP(=O)(O)OP(=O)(O)OC[C@@H]2C=C[C@H](n3cc(C)c(=O)[nH]c3=O)O2)cc1.N.N (stereo partly specified)	30 h	6.64	> 100 µM	> 212	6.33	5.61	–	–	–
CCCCCCCCCOC(=O)Oc1ccc(COP(=O)(OCc2ccc(OC(=O)CC)cc2)OP(=O)(O)OP(=O)(O)OC[C@@H]2C=C[C@H](n3cc(C)c(=O)[nH]c3=O)O2)cc1.N.N (stereo partly specified)	25 h	7.40	84 µM	1150	7.14	5.75	–	–	–
CCCCCCCCCOC(=O)Oc1ccc(COP(=O)(OCc2ccc(OC(=O)CCCCCCCCC)cc2)OP(=O)(O)OP(=O)(O)OC[C@@H]2C=C[C@H](n3cc(C)c(=O)[nH]c3=O)O2)cc1.N.N (stereo partly specified)	81 h	7.05	37 µM	336	6.96	6.82	–	–	–
Cc1cn([C@H]2C=C[C@@H](CO)O2)c(=O)[nH]c1=O [STAVUDINE]	–	–	> 50 µM	> 116	–	4.51	–	–	–
CCCCCCCCCCOC(=O)Oc1ccc(COP(=O)(OCc2ccc(OC(=O)CC)cc2)OP(=O)(O)OP(=O)(O)OC[C@@H]2C=C[C@H](n3cc(C)c(=O)[nH]c3=O)O2)cc1.N.N (stereo partly specified)	34 h	–	–	–	–	–	–	–	–
CCCCCCCCCCCCCCOC(=O)Oc1ccc(COP(=O)(OCc2ccc(OC(=O)CCCC)cc2)OP(=O)(O)OP(=O)(O)OC[C@@H]2C=C[C@H](n3cc(C)c(=O)[nH]c3=O)O2)cc1.N.N (stereo partly specified)	69 h	–	–	–	–	–	–	–	–
CCCCCCCCCCCCOC(=O)Oc1ccc(COP(=O)(OCc2ccc(OC(=O)CC)cc2)OP(=O)(O)OP(=O)(O)OC[C@@H]2C=C[C@H](n3cc(C)c(=O)[nH]c3=O)O2)cc1.N.N (stereo partly specified)	66 h	6.89	33 µM	541	7.21	6.19	Metabolite_Detected	0.44 h	–
CCCCCCCCCCCCOC(=O)Oc1ccc(COP(=O)(O)OP(=O)(O)OP(=O)(O)OC[C@@H]2C=C[C@H](n3cc(C)c(=O)[nH]c3=O)O2)cc1.N.N.N	625 h	6.60	> 100 µM	> 303	6.48	5.70	–	–	–
CCCCCCCCCCCCCCCCOC(=O)Oc1ccc(COP(=O)(OCc2ccc(OC(C)=O)cc2)OP(=O)(O)OP(=O)(O)OC[C@@H]2C=C[C@H](n3cc(C)c(=O)[nH]c3=O)O2)cc1.N.N (stereo partly specified)	81 h	–	–	–	–	–	–	–	–
CCCCCCCCCCCC(=O)Oc1ccc(COP(=O)(O)OP(=O)(O)OP(=O)(O)OC[C@@H]2C=C[C@H](n3cc(C)c(=O)[nH]c3=O)O2)cc1.N.N.N	460 h	–	–	–	–	–	–	–	–
CCCCCCCCCCCCCCCCCCOC(=O)Oc1ccc(COP(=O)(OCc2ccc(OC(=O)CCCC)cc2)OP(=O)(O)OP(=O)(O)OC[C@@H]2C=C[C@H](n3cc(C)c(=O)[nH]c3=O)O2)cc1.N.N (stereo partly specified)	74 h	7.60	58 µM	1050	7.26	6.25	–	–	–
CCCCCCCCCCCCCCCCOC(=O)Oc1ccc(COP(=O)(O)OP(=O)(O)OP(=O)(O)OC[C@@H]2C=C[C@H](n3cc(C)c(=O)[nH]c3=O)O2)cc1.N.N.N	> 1600 h	6.54	61 µM	122	6.30	5.84	–	–	–
